Consider 6 compounds from PubChem BioAssay AID602269 (Broad Institute, 2012).

Inconclusive results are not listed. Activity calls are given as the source filed them.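 The calls were made as follows: active = active in every separate test run, each with half-maximal potency at or below twice its top valid dose; inconclusive = test runs disagree, or a flat partial drop, or poor fit; inactive = inactive in every test run, including signal rising instead.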

The AC50 is the midpoint of the concentration-response curve, whichever way the signal moves.

Tested on in the first assay: not listed separately
In words: GFP reporter loss versus dox-driven RFP – NIH3T3 R4-3T3 cells, dry powder, dose response (AID 602269). Particulars: R4-3T3 NIH3T3 HSF-1 GFP / Tet-On RFP fluorescence, 48 h; at 26 µM (top of the series). In a few lines: (§1)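 Technique: bottom-read fluorescence, GFP ex 485/em 535 nm, RFP ex 550/em 595 nm / Test system: engineered NIH3T3 cells, HSF-1 GFP plus doxycycline-inducible RFP / Control set: Didemnin B 400 nM as positive control / Times: 2 h 42 °C shock, then 48 h 37 °C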
On to `CCc1ccc(NC(=O)C2C3CCC(O3)C2C(=O)O)cc1` (stereo unspecified), for which the activity change, negative = inhibition was -14.3% (inactive).

The test system of a further assay is R4-3T3 NIH3T3 HSF-1 GFP / Tet-On RFP fluorescence, 48 h. Described as above.
Conditions: not given
In short, it runs like this:
as §1
Take `Oc1ccc(Br)cc1/C=N/Nc1ccccn1`: the concentration at half-maximal activity (AC50) is 994 nM. The same measure, in the same setting: the result for `O=C(CCl)N1CCCC1c1ccc2c(c1)OCCO2` (stereo unspecified) reads 1180 nM; that for `CC(C)(C)C(=O)NC(=S)NNC(=O)c1sc2ccccc2c1Cl`, 4550 nM. For `CC1=NNC(=O)/C1=C\c1cn(-c2ccccc2)nc1-c1ccc(Cl)cc1`, the AC50 is 1270 nM. As for `O=C1C=C(NCCN2CCOCC2)C(=O)c2cnccc21`, the AC50 is 2280 nM.
